Results taken from ChEMBL document CHEMBL4130623, “Discovery of Highly Potent Pinanamine-Based Inhibitors against Amantadine- and Oseltamivir-Resistant Influenza A Viruses” (J Med Chem, 2018).
The source made the active and inactive calls. No cut-off for these calls is given here.

How the values were obtained:
[1] = tested on: Influenza A virus (A/Puerto Rico/8/1934(H1N1)); assay: Antiviral activity against Influenza A virus (A/PR/8/34 (H1N1)(NA-H274Y)) infected in MDCK cells assessed as reduction in virus-induced cytopathic effect after 48 hrs by microscopic analysis; assay type: functional, organism-based
Summary of the method: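 MDCK monolayers (5×10^4 cells/well, grown 24 h) were rinsed twice, infected with 100 TCID50 virus for 2 h at 37 °C in 5% CO2, and the inoculum was removed. Two-fold serial compound dilutions in DMEM with 1.5 µg/mL trypsin were added and incubated 48 h at 34 °C. CPE percentage was scored by microscope and EC50 fitted by non-linear regression.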

[2] = tested on: Matrix protein 2 (Influenza A virus (A/Udorn/307/1972(H3N2))), P0DOF8 [S31N]; assay: Inhibition of Influenza A virus AM2 S31N mutant expressed in Xenopus laevis frog oocytes assessed as maximum reduction in channel current at 100 uM at pH 5.5 after 2 mins by TEVC assay; assay type: cell-based
Summary of the method: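 Xenopus laevis oocytes were microinjected with RNA expressing A/M2 S31N. Compound was applied for 2 min at pH 5.5 and the percentage inhibition of M2 current was recorded by two-electrode voltage clamp. Each measurement was repeated twice with different cells.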

| SMILES | EC50 [1] [µM] | inhibition [2] |
| --- | --- | --- |
| NC12CC3CC(CC(C3)C1)C2 [AMANTADINE] | > 100 |  |
| CCOC(=O)C1=C[C@@H](OC(CC)CC)[C@H](NC(C)=O)[C@@H](N)C1 [OSELTAMIVIR] | > 10 |  |
| C[C@@H]1C2CC(C[C@H]1NCc1sccc1C1CC1)C2(C)C (single isomer, unassigned) | 6.85 | inactive |
